According to ChEMBL document CHEMBL5096186, “Design, Synthesis, and Biological Evaluation of Novel Pyrimido[4,5-b]indole Derivatives Against Gram-Negative Multidrug-Resistant Pathogens” (J Med Chem, 2021):
≈ marks a conversion by molar mass, not a printed value. Calls of active or inactive are those of the source. The rule behind the calls is not given here.

Assays:
[1] = molecular target: T1, hERG (KCNH2) potassium channel (Homo sapiens, UniProt Q12809); test: Inhibition of hERG potassium channel assessed as maximum inhibition rate at 3 uM at -80 mV holding potential incubated for 120 seconds by whole cell-automated voltage clamp analysis assay relative to control; type: toxicity; settings: time 120 sec
T1 sequence (Q12809 whole entry): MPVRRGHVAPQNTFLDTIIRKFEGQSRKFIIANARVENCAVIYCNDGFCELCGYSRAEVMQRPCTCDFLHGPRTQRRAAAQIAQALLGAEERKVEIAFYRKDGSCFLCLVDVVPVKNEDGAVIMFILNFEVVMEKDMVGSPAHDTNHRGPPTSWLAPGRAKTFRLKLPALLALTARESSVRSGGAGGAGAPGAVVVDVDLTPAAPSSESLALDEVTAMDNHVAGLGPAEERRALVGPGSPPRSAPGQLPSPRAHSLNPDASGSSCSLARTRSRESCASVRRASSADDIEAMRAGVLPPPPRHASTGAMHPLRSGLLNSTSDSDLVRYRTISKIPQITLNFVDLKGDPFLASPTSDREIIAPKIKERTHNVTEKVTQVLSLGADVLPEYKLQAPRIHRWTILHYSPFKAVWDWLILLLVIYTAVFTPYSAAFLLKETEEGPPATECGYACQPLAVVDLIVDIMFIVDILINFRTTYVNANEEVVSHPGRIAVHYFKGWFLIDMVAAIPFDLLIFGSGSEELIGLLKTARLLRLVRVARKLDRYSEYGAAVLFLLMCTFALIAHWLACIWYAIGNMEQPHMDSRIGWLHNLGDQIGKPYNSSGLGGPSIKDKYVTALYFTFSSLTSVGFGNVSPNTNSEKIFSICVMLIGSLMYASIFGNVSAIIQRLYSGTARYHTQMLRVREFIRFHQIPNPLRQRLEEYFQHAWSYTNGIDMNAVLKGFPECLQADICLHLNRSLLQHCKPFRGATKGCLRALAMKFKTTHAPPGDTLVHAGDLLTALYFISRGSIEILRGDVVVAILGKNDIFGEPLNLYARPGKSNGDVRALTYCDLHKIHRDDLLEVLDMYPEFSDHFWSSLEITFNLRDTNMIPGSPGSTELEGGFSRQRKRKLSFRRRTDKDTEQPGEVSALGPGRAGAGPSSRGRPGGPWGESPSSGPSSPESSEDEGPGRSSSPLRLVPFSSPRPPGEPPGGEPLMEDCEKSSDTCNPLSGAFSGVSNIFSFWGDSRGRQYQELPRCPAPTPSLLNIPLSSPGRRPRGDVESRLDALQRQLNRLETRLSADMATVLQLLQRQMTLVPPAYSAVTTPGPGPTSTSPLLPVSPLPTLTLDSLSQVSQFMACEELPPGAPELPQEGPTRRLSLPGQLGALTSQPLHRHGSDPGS
Method in brief: (§1)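 Automated whole-cell patch clamp, holding potential −80 mV. Voltage protocol applied every 20 s. Baseline set with external solution containing 0.1% DMSO and stabilised 3 min. Compound applied until steady state, at least 3 min, then washout. Maximum tested concentration 40 μM, or 3 μM for cisapride as positive control.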

[2] = tested on: Escherichia coli; test: Antibacterial activity against ESBL-producing multidrug resistant Escherichia coli assessed as reduction in bacterial growth incubated for 18 to 20 hrs by CLSI based microdilution method; type: functional; settings: time 18-20 hrs
Method in brief: (§2)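 Broth microdilution per CLSI. Compounds dissolved in DMSO (levofloxacin and meropenem in water) as 64 μg/mL stock, then serial twofold dilutions in broth giving 64 to 0.008 μg/mL. […] Clinical isolates tested as several strains per group; racemic GP-1 served as positive control; values given as MIC ranges.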

[3] = Cytotoxicity against human HEK293 cells assessed as cell viability measured for 48 hrs by CCK-8 assay; type: toxicity, cell-based
Method in brief: (§3)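 Cells seeded at 1 × 10⁴ per well and grown for 48 h. Then exposed to test articles at 1–200 μM for another 48 h (n = 6). Viability by CCK-8 added for 2 h, absorbance read at 450 nm. CC50 calculated and reported as the mean.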

[4] = tested on: Escherichia coli; test: Antibacterial activity against multidrug resistant wild type Escherichia coli ATCC BAA-2340 assessed as reduction in bacterial growth incubated for 18 to 20 hrs by CLSI based microdilution method; type: functional; settings: time 18-20 hrs; method in brief: as §2
[5] = AUC (0 to infinity) in Sprague-Dawley rat at 5 mg/kg, iv measured upto 24 hrs by LC-MS/MS analysis; type: ADME, organism-based; parameters: time < 24 hrs, dose 5 mg/kg, route iv; settings: in vivo
Method in brief: (§4)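 Male Sprague-Dawley rats, n = 3 per group, single intravenous dose. For 4 mg/kg: 180–280 g rats, vehicle 5% DMSO + 5% EtOH + 40% PEG300 + 50% saline, blood from the retrobulbar vein at 0.05–24 h. For 5 and 20 mg/kg: 180–300 g rats, vehicle 5% DMSO + 5% solutol + 90% saline, sampled at 0.083–24 h. Plasma quantified by LC/MS/MS. Parameters from mean plasma concentration by noncompartmental analysis; values are mean ± standard deviation.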

[6] = tested on: Escherichia coli; test: Antibacterial activity against multidrug resistant wild type Escherichia coli NCTC 13353 assessed as reduction in bacterial growth incubated for 18 to 20 hrs by CLSI based microdilution method; type: functional; settings: time 18-20 hrs; method in brief: as §2
[7] = Clearance in Sprague-Dawley rat at 20 mg/kg, iv measured upto 24 hrs by LC-MS/MS analysis; type: ADME, organism-based; settings: in vivo; method in brief: as §4
[8] = molecular target: Voltage-gated inwardly rectifying potassium channel KCNH2 (Homo sapiens, UniProt Q12809); test: Inhibition of hERG potassium channel assessed as […] at -80 mV holding potential incubated for 120 seconds by whole cell-automated voltage clamp analysis assay; type: toxicity; method in brief: as §1
Chain of Voltage-gated inwardly rectifying potassium channel KCNH2 (Q12809 whole entry): as above

[9] = tested on: Klebsiella pneumoniae; test: Antibacterial activity agains wild type Klebsiella pneumoniae ATCC BAA-2470 assessed as reduction in bacterial growth incubated for 18 to 20 hrs by CLSI based microdilution method; type: functional; settings: time 18-20 hrs; method in brief: as §2
[10] = Metabolic stability in human liver microsome assessed as metabolic bioavailability at 0.1 uM in presence of NADPH incubated upto 60 mins by LC-MS/MS analysis; type: ADME; settings: liver microsomes
Method in brief: (§5)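 Compound at 0.1 μM final, in 0.01% DMSO with 0.005% BSA. Incubated with rat or human liver microsomes at 0.33 mg/mL in 0.1 M Tris-HCl, pH 7.4, with 5 mM MgCl₂ and 1 mM NADPH, at 37 °C. Samples at 0, 7, 17, 30 and 60 min quenched with cold methanol and analysed by LC-MS/MS. Half-life, Cl_int and MF% derived as previously described.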

[11] = tested on: Acinetobacter baumannii; test: Antibacterial activity against OXA23-producing multidrug resistant Acinetobacter baumannii infected in iv dosed kunming mouse measured after 24 hrs; type: functional, organism-based; settings: dose 10-30 mg/kg, DDE = dose-dependent effect
Method in brief: (§6)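 Neutropenic thigh model in Kunming mice (18−22 g, half male/half female; 8 per dosed group, 13 vehicle). Cyclophosphamide given ip 4 days (150 mg/kg) and 1 day (100 mg/kg) before infection. Right posterior thigh injected im with 0.1 mL of 10⁷ cfu/mL OXA-23 MDR A. baumannii clinical isolate. Iv tail dosing at 10, 20, 30 mg/kg 2 h post-infection; levofloxacin 30 mg/kg iv; saline vehicle. Thighs homogenised in saline for cfu after 24 h.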

[12] = MRT in Sprague-Dawley rat at 5 mg/kg, iv measured upto 24 hrs by LC-MS/MS analysis; type: ADME, organism-based; settings: in vivo; method in brief: as §4
[13] = Metabolic stability in rat liver microsome assessed as elimination half life at 0.1 uM in presence of NADPH incubated upto 60 mins by LC-MS/MS analysis; type: ADME; settings: liver microsomes, read-out: beta t1/2; method in brief: as §5
[14] = Cytotoxicity against human L02 cells assessed as cell viability measured for 48 hrs by CCK-8 assay; type: toxicity, cell-based; method in brief: as §3
[15] = MRT in Sprague-Dawley rat at 20 mg/kg, iv measured upto 24 hrs by LC-MS/MS analysis; type: ADME, organism-based; settings: in vivo; method in brief: as §4
[16] = Volume of distribution at the steady state in Sprague-Dawley rat at 20 mg/kg, iv measured upto 24 hrs by LC-MS/MS analysis; type: ADME, organism-based; settings: in vivo, read-out: Vdss; method in brief: as §4
[17] = Clearance in Sprague-Dawley rat at 5 mg/kg, iv measured upto 24 hrs by LC-MS/MS analysis; type: ADME, organism-based; settings: in vivo; method in brief: as §4
[18] = tested on: Klebsiella pneumoniae; test: Antibacterial activity agains wild type Klebsiella pneumoniae ATCC BAA-1705 assessed as reduction in bacterial growth incubated for 18 to 20 hrs by CLSI based microdilution method; type: functional; settings: time 18-20 hrs
Method in brief: (§7)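 CLSI broth microdilution. Compounds in DMSO (levofloxacin and meropenem in water), serial twofold dilutions in broth, 64 to 0.008 μg/mL. […] Results reported as MIC ranges across strains.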

[19] = Metabolic stability in rat liver microsome assessed as intrinsic clearance at 0.1 uM in presence of NADPH incubated upto 60 mins by LC-MS/MS analysis; type: ADME; settings: microsomes, 1 h; method in brief: as §5
[20] = molecular target: T1, hERG (KCNH2) potassium channel; test: Inhibition of hERG potassium channel assessed as maximum inhibition rate at 40 uM at -80 mV holding potential incubated for 120 seconds by whole cell-automated voltage clamp analysis assay relative to control; type: toxicity; settings: time 120 sec; method in brief: as §1
[21] = tested on: Pseudomonas aeruginosa; test: Antibacterial activity against wild type Pseudomonas aeruginosa ATCC 27853 assessed as reduction in bacterial growth incubated for 18 to 20 hrs by CLSI based microdilution method; type: functional; settings: time 18-20 hrs; method in brief: as §7
[22] = tested on: Acinetobacter baumannii; test: Bactericidal activity against OXA23-producing multidrug resistant Acinetobacter baumannii infected in dosed kunming mouse at 30 mg/kg, iv measured after 24 hrs; type: functional, organism-based; method in brief: as §6
[23] = Metabolic stability in rat liver microsome assessed as metabolic bioavailability at 0.1 uM in presence of NADPH incubated upto 60 mins by LC-MS/MS analysis; type: ADME; settings: liver microsomes; method in brief: as §5
[24] = AUC (0 to infinity) in Sprague-Dawley rat at 20 mg/kg, iv measured upto 24 hrs by LC-MS/MS analysis; type: ADME, organism-based; parameters: dose 20 mg/kg, time < 24 hrs, route iv; settings: in vivo; method in brief: as §4
[25] = tested on: Acinetobacter baumannii; test: Antibacterial activity against wild type Acinetobacter baumannii NCTC 13304 assessed as reduction in bacterial growth incubated for 18 to 20 hrs by CLSI based microdilution method; type: functional; settings: time 18-20 hrs; method in brief: as §2
[26] = Metabolic stability in human liver microsome assessed as elimination half life at 0.1 uM in presence of NADPH incubated upto 60 mins by LC-MS/MS analysis; type: ADME; settings: liver microsomes, read-out: beta t1/2; method in brief: as §5
[27] = tested on: Acinetobacter baumannii; test: Antibacterial activity agains OXA23-producing multidrug resistant Acinetobacter baumannii assessed as reduction in bacterial growth incubated for 18 to 20 hrs by CLSI based microdilution method; type: functional; settings: time 18-20 hrs; method in brief: as §2
[28] = tested on: Pseudomonas aeruginosa; test: Antibacterial activity against IMP4-producing multidrug resistant Pseudomonas aeruginosa assessed as reduction in bacterial growth incubated for 18 to 20 hrs by CLSI based microdilution method; type: functional; settings: time 18-20 hrs; method in brief: as §2
[29] = Metabolic stability in human liver microsome assessed as intrinsic clearance at 0.1 uM in presence of NADPH incubated upto 60 mins by LC-MS/MS analysis; type: ADME; settings: microsomes, 1 h; method in brief: as §5
[30] = tested on: Klebsiella pneumoniae; test: Antibacterial activity against KPC2-producing multidrug resistant Klebsiella pneumoniae assessed as reduction in bacterial growth incubated for 18 to 20 hrs by CLSI based microdilution method; type: functional; settings: time 18-20 hrs; method in brief: as §2
[31] = Volume of distribution at the steady state in Sprague-Dawley rat at 5 mg/kg, iv measured upto 24 hrs by LC-MS/MS analysis; type: ADME, organism-based; settings: in vivo, read-out: Vdss; method in brief: as §4
[32] = Elimination half life in Sprague-Dawley rat at 20 mg/kg, iv measured upto 24 hrs by LC-MS/MS analysis; type: ADME, organism-based; settings: in vivo, read-out: beta t1/2 (converted); method in brief: as §4
[33] = Elimination half life in Sprague-Dawley rat at 5 mg/kg, iv measured upto 24 hrs by LC-MS/MS analysis; type: ADME, organism-based; settings: in vivo, read-out: beta t1/2 (converted); method in brief: as §4

COc1cc(N)c(Cl)cc1C(=O)NC1CCN(CCCOc2ccc(F)cc2)CC1OC (stereo not drawn) [CISAPRIDE MONOHYDRATE]
inhibition at 2 min, 3 µM [1]: 97.7%

CNc1cc(F)cc2c1[nH]c1nc(Oc3cnc(C)nc3)nc(N3CC(=C(C)[C@@H](C)N)C3)c12
MIC [2]: 0.5 µg/mL (≈ 1.11 µM) | CC50 at 48 h [3]: 19 µM | MIC [4]: 0.5 µg/mL (≈ 1.11 µM) | AUC(0-inf) [5]: 1100 ng·h/mL | MIC [6]: 0.125 µg/mL (≈ 0.279 µM) | clearance [7]: 57.7 mL/min/kg | IC50 [8]: > 40 µM | MIC [9]: 2 µg/mL (≈ 4.46 µM) | Fh at 1 h, 0.1 µM [10]: 40.8% | Activity [11]: Dde | MRT [12]: 7.8 h | half-life at 0.1 µM [13]: 8.3 min | CC50 at 48 h [14]: 16 µM | MRT [15]: 3.1 h | Vd [16]: 10.8 L/kg | clearance [17]: 76.6 mL/min/kg | MIC [18]: 4 µg/mL (≈ 8.92 µM) | CLH [19]: 252 mL/min/g | inhibition at 2 min, 40 µM [20]: 18.3% | MIC [21]: 2 µg/mL (≈ 4.46 µM) | Activity [22]: Active | Fh at 1 h, 0.1 µM [23]: 15% | AUC(0-inf) [24]: 5790 ng·h/mL | MIC [25]: 0.25 µg/mL (≈ 0.557 µM) | half-life at 0.1 µM [26]: 1.23 h | MIC [27]: 0.25 µg/mL (≈ 0.557 µM) | MIC [28]: 4 µg/mL (≈ 8.92 µM) | CLH [29]: 28.4 mL/min/g | MIC [30]: 2 µg/mL (≈ 4.46 µM) | Vd [31]: 35.7 L/kg | half-life [32]: 5.9 h | half-life [33]: 8.5 h
